In data set [1] the target is T1, Cannabinoid receptor 1 (Homo sapiens, UniProt P21554). Briefly: Antagonist activity at human CB1 receptor expressed in CHO-K1 cells by intracellular Ca2+ mobilization assay in presence of CP55940. It counts as functional, cell-based. In outline: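 CHO-K1 cells co-expressing human CB1 and Gαq16; intracellular calcium flux read with fluorescent dye on a 96-well plate reader. Rightward shift of the CP55940 concentration-response curve gives Ke = [ligand]/(DR−1), DR being the CP55940 EC50 ratio with versus without test agent. Averages of 3–6 measurements.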
T1 sequence (P21554 whole entry): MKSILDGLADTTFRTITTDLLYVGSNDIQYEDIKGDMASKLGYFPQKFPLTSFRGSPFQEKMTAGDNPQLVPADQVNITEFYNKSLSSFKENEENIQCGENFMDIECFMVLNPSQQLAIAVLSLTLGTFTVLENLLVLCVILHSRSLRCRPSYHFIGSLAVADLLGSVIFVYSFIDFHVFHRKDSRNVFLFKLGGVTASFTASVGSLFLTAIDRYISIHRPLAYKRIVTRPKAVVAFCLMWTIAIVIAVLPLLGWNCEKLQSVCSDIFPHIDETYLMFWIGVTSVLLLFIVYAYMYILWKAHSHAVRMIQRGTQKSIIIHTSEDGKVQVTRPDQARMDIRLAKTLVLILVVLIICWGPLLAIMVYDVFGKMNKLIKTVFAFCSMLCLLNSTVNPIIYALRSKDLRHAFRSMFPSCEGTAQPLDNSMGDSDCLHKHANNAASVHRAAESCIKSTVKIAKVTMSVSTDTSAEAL
For orientation: A change in cytosolic calcium serves as a functional read-out for many receptors and channels.

Data set [2] deals with Cannabinoid receptor 2 (Homo sapiens, UniProt P34972). In words: Displacement of [3H]CP55940 from CB2 receptor (unknown origin) expressed in CHO-K1 cells. It counts as cell-based.
Cannabinoid receptor 2, sequence (P34972 whole entry): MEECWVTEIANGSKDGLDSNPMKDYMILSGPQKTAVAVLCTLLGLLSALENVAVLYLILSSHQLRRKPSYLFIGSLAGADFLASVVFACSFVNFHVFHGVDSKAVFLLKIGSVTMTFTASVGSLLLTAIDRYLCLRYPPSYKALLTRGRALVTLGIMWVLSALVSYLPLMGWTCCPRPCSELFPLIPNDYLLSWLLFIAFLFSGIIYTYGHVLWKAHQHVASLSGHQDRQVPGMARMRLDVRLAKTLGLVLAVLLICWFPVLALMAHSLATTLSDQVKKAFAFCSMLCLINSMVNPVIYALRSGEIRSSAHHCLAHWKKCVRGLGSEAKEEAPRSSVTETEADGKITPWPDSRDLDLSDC
Data set [3] deals with T1, Cannabinoid receptor 1. Briefly: Displacement of [3H]CP55940 from human CB1 receptor expressed in CHO-K1 cells. It counts as cell-based.
For data set [4], the species on record is Homo sapiens. In words: Selectivity ratio of Ki for CB2 receptor (unknown origin) to Ki for human CB1 receptor.
For data set [5], the system named is Mus musculus. Briefly: Antagonist activity at CB1 receptor in ICR mouse assessed as catelepsy at 10 mg/kg, po after 30 mins. Further details: dose 10 mg/kg. It counts as functional, organism-based. In outline: (§1)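 Adult ICR mice given vehicle or 10 mg/kg oral gavage, then vehicle or 30 mg/kg Δ9-THC i.v. by tail vein 30 min later. Rectal temperature was taken before injection and at 30 min after it, reported as change (°C). At 40 min, time motionless on an elevated ring over 5 min was recorded as % immobility. 5–6 mice per group; factorial ANOVA with Tukey post hoc.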

For data set [6], the system named is Mus musculus. Briefly: Antagonist activity at CB1 receptor in ICR mouse assessed as rectal temperature at 10 mg/kg, po after 30 mins relative to control. It counts as functional, organism-based. Also on record: dose 10 mg/kg. In outline: as §1
Data set [7] deals with Mus musculus. In words: Antagonist activity at CB1 receptor in ICR mouse assessed as latency period at 10 mg/kg, po after 30 mins by warm water tail withdrawal assay. It counts as functional, organism-based. Also on record: dose 10 mg/kg. In outline: (§2)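 ICR mice had baseline tail-withdrawal latency measured in a 55 °C water bath, then received oral vehicle or 10 mg/kg by gavage, followed 30 min later by i.v. vehicle or 30 mg/kg Δ9-THC. Latency was retested 20 min post-injection with a 10 s cutoff, expressed as %MPE = [(test−control)/(10−control)]×100. 5–6 mice per group; factorial ANOVA with Tukey post hoc.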

Data set [8] relates to Mus musculus. Briefly: Antagonist activity at CB1 receptor in ICR mouse assessed as suppression of spontaneous activity at 10 mg/kg, po after 30 mins. It counts as functional, organism-based. Further details: dose 10 mg/kg. In outline: (§3)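 ICR mice were gavaged with vehicle or 10 mg/kg, then injected i.v. in the tail vein 30 min later with vehicle or 30 mg/kg Δ9-THC. After 5 min each mouse was placed in an activity chamber for 10 min; horizontal movement was counted as total infrared photobeam interruptions. 5–6 mice per group; factorial ANOVA with Tukey post hoc.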

Data set [9] relates to Mus musculus. In words: Reversal of delta9-THC-mediated suppression of catelepsy in ICR mouse at 10 mg/kg, po administered 30 mins prior to delta9-THC challenge measured after 40 mins. It counts as functional, organism-based. Also on record: dose 10 mg/kg. In short, it runs like this:
as §1

In data set [10] the test system is Mus musculus. Briefly: Reversal of delta9-THC-mediated suppression of hypothermia in ICR mouse assessed as rectal temperature at 10 mg/kg, po administered 30 mins prior to delta9-THC challenge measured after 30 mins relative to control. It counts as functional, organism-based. Further details: dose 10 mg/kg. In short, it runs like this:
as §1

Data set [11] concerns Mus musculus. Briefly: Reversal of delta9-THC-mediated suppression of antinociceptive activity in ICR mouse assessed as latency period at 10 mg/kg, po administered 30 mins prior to delta9-THC challenge measured after 20 mins by warm water tail withdrawal assay. It counts as functional, organism-based. Also on record: dose 10 mg/kg. In outline:
as §2

Data set [12] deals with Mus musculus. Briefly: Reversal of delta9-THC-mediated suppression of spontaneous activity in ICR mouse at 10 mg/kg, po administered 30 mins prior to delta9-THC challenge measured after 5 mins. It counts as functional, organism-based. Further details: dose 10 mg/kg. In outline: as §3
Data set [13] has as its system Nucleic Acid. In words: Ratio of drug uptake from brain to plasma in Sprague-Dawley rat at 10 mg/kg, po after 24 hrs by LC-MS analysis. Further details: dose 10 mg/kg, route oral. It counts as ADME, organism-based. In short, it runs like this: (§4)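 Male Sprague Dawley rats, 9 weeks old, given 10 mg/kg orally by gavage in corn oil; 3 rats per time point. Un-perfused brain and plasma taken at 1, 2, 4, 8 and 24 h. Plasma, or brain homogenized in ethanol:water, was precipitated with acetonitrile, centrifuged 9000 g for 5 min and analysed by LC-MS/MS (MRM, C18 column).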

The subject of data set [14] is Nucleic Acid. Briefly: Ratio of drug uptake from brain to plasma in Sprague-Dawley rat at 10 mg/kg, po after 8 hrs by LC-MS analysis. It counts as ADME, organism-based. Further details: dose 10 mg/kg, route oral. In outline: as §4
The subject of data set [15] is Nucleic Acid. Briefly: Ratio of drug uptake from brain to plasma in Sprague-Dawley rat at 10 mg/kg, po after 2 hrs by LC-MS analysis. It counts as ADME, organism-based. Further details: dose 10 mg/kg, route oral. In outline:
as §4

In data set [16] the test system is Nucleic Acid. Briefly: Ratio of drug uptake from brain to plasma in Sprague-Dawley rat at 10 mg/kg, po after 4 hrs by LC-MS analysis. It counts as ADME, organism-based. Also on record: dose 10 mg/kg, route oral. In outline: as §4
Data set [17] is described as follows: Drug uptake in brain of Sprague-Dawley rat at 10 mg/kg, po after 24 hrs by LC-MS analysis. It counts as ADME, organism-based. Further details: dose 10 mg/kg, route oral. The following applies: read-out: Drug uptake. In outline:
as §4

Data set [18] is described as follows: Drug uptake in brain of Sprague-Dawley rat at 10 mg/kg, po after 8 hrs by LC-MS analysis. Further details: dose 10 mg/kg, route oral. It counts as ADME, organism-based. The note with it: read-out: Drug uptake. In short, it runs like this:
as §4

A short description of data set [19]: Drug uptake in brain of Sprague-Dawley rat at 10 mg/kg, po after 4 hrs by LC-MS analysis. Further details: dose 10 mg/kg, route oral. The note with it: read-out: Drug uptake. It counts as ADME, organism-based. In outline: as §4
Data set [20] in a line: Drug uptake in brain of Sprague-Dawley rat at 10 mg/kg, po after 2 hrs by LC-MS analysis. It counts as ADME, organism-based. Further details: dose 10 mg/kg, route oral. The note with it: read-out: Drug uptake. In outline:
as §4

Data set [21] can be described thus: Drug uptake in brain of Sprague-Dawley rat at 10 mg/kg, po after 1 hr by LC-MS analysis. The note with it: read-out: Drug uptake. It counts as ADME, organism-based. Further details: dose 10 mg/kg, route oral. In outline: as §4
The test system of data set [22] is Nucleic Acid. In words: Ratio of drug uptake from brain to plasma in Sprague-Dawley rat at 10 mg/kg, po after 1 hr by LC-MS analysis. Further details: dose 10 mg/kg, route oral. It counts as ADME, organism-based. In outline: as §4
The nature of data set [23]: Plasma concentration in Sprague-Dawley rat at 10 mg/kg, po after 8 hrs by LC-MS analysis. It counts as ADME, organism-based. Further details: dose 10 mg/kg, route oral. In short, it runs like this:
as §4

A short description of data set [24]: Plasma concentration in Sprague-Dawley rat at 10 mg/kg, po after 4 hrs by LC-MS analysis. Further details: dose 10 mg/kg, route oral. It counts as ADME, organism-based. In short, it runs like this: as §4
Data set [25] is described as follows: Plasma concentration in Sprague-Dawley rat at 10 mg/kg, po after 2 hrs by LC-MS analysis. It counts as ADME, organism-based. Further details: dose 10 mg/kg, route oral. In outline:
as §4

A short description of data set [26]: Plasma concentration in Sprague-Dawley rat at 10 mg/kg, po after 1 hr by LC-MS analysis. It counts as ADME, organism-based. Also on record: dose 10 mg/kg, route oral. In outline:
as §4

Data set [27] can be described thus: Plasma concentration in Sprague-Dawley rat at 10 mg/kg, po after 24 hrs by LC-MS analysis. It counts as ADME, organism-based. Further details: dose 10 mg/kg, route oral. In short, it runs like this: as §4

For orientation: Ki means a dissociation constant, usually derived from enzyme kinetics or from competition with a known ligand. The low end stands for tighter binding, the high end for weaker binding.

Active and inactive are the calls of the source.

As to `NS(=O)(=O)NC1CCN(c2ncnc3c2nc(-c2ccccc2Cl)n3-c2ccc(Cl)cc2)CC1`, the Ke in [1] turned out to be 2770 nM.
On to `O=C(NC1CCN(c2ncnc3c2nc(-c2ccccc2Cl)n3-c2ccc(Cl)cc2)CC1)Oc1ccccc1`, for which the Ki in [2] amounted to 10600 nM; in data set [3] it was 2.55 nM.
`O=C(CC1CCCC1)NC1CCN(c2ncnc3c2nc(-c2ccccc2Cl)n3-c2ccc(Cl)cc2)CC1`: in data set [4], the Ratio Ki worked out at 282. The Ki in data set [2] was 569 nM; in data set [3], 2.02 nM. Further, the Ke in data set [1] came out at 2.9 nM.
For `O=C(NC1CCN(c2ncnc3c2nc(-c2ccccc2Cl)n3-c2ccc(Cl)cc2)CC1)C1CCCCC1`, in that order: 249, 835 nM, 3.35 nM and 3.3 nM.
For `CCOC(=O)NC1CCN(c2ncnc3c2nc(-c2ccccc2Cl)n3-c2ccc(Cl)cc2)CC1`, in that order: 119, 426 nM, 3.57 nM and 2.3 nM.
On to `CCCCC(=O)NC1CCN(c2ncnc3c2nc(-c2ccccc2Cl)n3-c2ccc(Cl)cc2)CC1`, for which the outcome in [5], in data set [6], in data set [7], in [8], in data set [9] and in data set [10] was inactive. The outcome in data set [11] and in data set [12] was inactive. Further, the BPR came out at 0.01 in data set [13]; 0.03 in data set [14]; 0.04 in [15]; 0.07 in data set [16]; 0.03 in [22]. Also, the concentration at 24 h in data set [17] is 5.35 ng/mL; in data set [27] it was 438 ng/mL. The concentration at 8 h in data set [18] came to 62.5 ng/mL; in data set [23], 1960 ng/mL. Also, the figures for the concentration at 4 h in data set [19] and in [24] were 103 ng/mL and 1560 ng/mL, respectively. Further, the concentration at 2 h in data set [20] came out at 71.5 ng/mL; in data set [25], 1750 ng/mL. In addition, the concentration at 1 h came out at 24.3 ng/mL in data set [21] and 730 ng/mL in data set [26]. The Ratio Ki in [4] stood at 54. Besides, the Ki is 1050 nM in data set [2] and 19.5 nM in data set [3]. For the same compound, the Ke in [1] turned out to be 4.9 nM.
Take `CN(C)CC(=O)NC1CCN(c2ncnc3c2nc(-c2ccccc2Cl)n3-c2ccc(Cl)cc2)CC1`: the Ke in data set [1] was determined as 140 nM.
In the case of `O=S(=O)(NC1CCN(c2ncnc3c2nc(-c2ccccc2Cl)n3-c2ccc(Cl)cc2)CC1)C(F)(F)F`, in data set [4], the Ratio Ki was found to be 738. Moreover, the Ki in [2] was found to be 4500 nM; in [3], 6.1 nM. Besides, the Ke in data set [1] was 1.05 nM.
For `CC(C)CCC(=O)NC1CCN(c2ncnc3c2nc(-c2ccccc2Cl)n3-c2ccc(Cl)cc2)CC1`, in that order: 81, 215 nM, 2.67 nM and 7.4 nM.
On the same counts, the results for `CC(C)CC(=O)NC1CCN(c2ncnc3c2nc(-c2ccccc2Cl)n3-c2ccc(Cl)cc2)CC1` are 22, 89.5 nM, 4.01 nM and 5.4 nM.
For `O=C(NC1CCN(c2ncnc3c2nc(-c2ccccc2Cl)n3-c2ccc(Cl)cc2)CC1)C1CCCC1`, in that order: 39, 60.2 nM, 1.54 nM and 0.89 nM.
Regarding `O=C(CCN1CCCCC1)NC1CCN(c2ncnc3c2nc(-c2ccccc2Cl)n3-c2ccc(Cl)cc2)CC1`, in data set [1], the Ke turned out to be 789 nM.
`O=C(CC1CCCCC1)NC1CCN(c2ncnc3c2nc(-c2ccccc2Cl)n3-c2ccc(Cl)cc2)CC1`: the Ki in data set [2] was found to be 2360 nM; in data set [3] it was 1.93 nM. Moreover, the Ke in data set [1] is 2.1 nM.
Turning to `COC(=O)NC1CCN(c2ncnc3c2nc(-c2ccccc2Cl)n3-c2ccc(Cl)cc2)CC1`, the Ke in [1] was found to be 17 nM.

The values above are taken from ChEMBL document CHEMBL2434899, “Peripherally selective diphenyl purine antagonist of the CB1 receptor” (J Med Chem, 2013).
